Results published in ChEMBL document CHEMBL1649212, “AI-2/LuxS is involved in increased biofilm formation by Streptococcus intermedius in the presence of antibiotics” (2009).
The source made the active and inactive calls. The calls are words filed in the database; no cut-off is given here.

Legend:
[1] = system: Streptococcus intermedius; test: Antimicrobial activity against Streptococcus intermedius NCTC 11324 assessed as growth inhibition at 0.16 ug/ml; format: functional
Method in brief: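 Broth microdilution MIC in ultra-low-binding 96-well plates, inoculum ≈4 × 10^5. Growth was read at 595 nm, and the MIC was taken as the lowest antibiotic concentration inhibiting growth.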

[2] = system: Streptococcus intermedius; test: Antimicrobial activity against Streptococcus intermedius SI006 planktonic cells harboring luxS mutant gene assessed as bacterial count at 0.12 ug/ml (Rvb =798.3 +/- 37.09 10^8 CFU/ml); format: functional
[3] = system: Streptococcus intermedius; test: Antimicrobial activity against Streptococcus intermedius SI006 planktonic cells harboring luxS mutant gene assessed as bacterial count at 0.08 ug/ml in presence of 0.8 nM autoinducer 4,5-dihydroxy-2,3-pentanedione (Rvb =793.3 +/- 42.40 10^8 CFU/ml); format: functional
[4] = system: Streptococcus intermedius; test: Antimicrobial activity against Streptococcus intermedius SI006 planktonic cells harboring luxS mutant gene assessed as bacterial count at 0.10 ug/ml in presence of 0.8 nM autoinducer 4,5-dihydroxy-2,3-pentanedione (Rvb =793.3 +/- 42.40 10^8 CFU/ml); format: functional
[5] = system: Streptococcus intermedius; test: Antimicrobial activity against Streptococcus intermedius SI006 planktonic cells harboring luxS mutant gene assessed as bacterial count at 0.06 ug/ml in presence of 0.8 nM autoinducer 4,5-dihydroxy-2,3-pentanedione (Rvb =793.3 +/- 42.40 10^8 CFU/ml); format: functional
[6] = system: Streptococcus intermedius; test: Antimicrobial activity against Streptococcus intermedius NCTC 11324 biofilm assessed as biofilm bacterial count at 0.04 ug/ml (Rvb =402.9 +/- 26.88 10^5 CFU/ml); format: functional
[7] = system: Streptococcus intermedius; test: Antimicrobial activity against Streptococcus intermedius SI006 planktonic cells harboring luxS mutant gene assessed as bacterial count at 0.08 ug/ml (Rvb =798.3 +/- 37.09 10^8 CFU/ml); format: functional
[8] = system: Streptococcus intermedius; test: Antimicrobial activity against Streptococcus intermedius NCTC 11324 planktonic cells assessed as bacterial count at 0.12 ug/ml (Rvb =771.7 +/- 35.14 10^8 CFU/ml); format: functional
Method in brief: (§1)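 Planktonic wild-type cells were inoculated at ≈4 × 10^5 CFU/ml in TSB in ultra-low-binding plates. Media were without or with ampicillin (0.02 to 0.14 μg/ml), ciprofloxacin (0.10 to 0.35 μg/ml) or tetracycline (0.03 to 0.20 μg/ml). After 12 h at 37°C in 5% CO2 aerobic air, CFU were counted, run in parallel with the BacTiter-Glo ATP assay. Experiments were done three times in two parallels.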

[9] = system: Streptococcus intermedius; test: Antimicrobial activity against Streptococcus intermedius NCTC 11324 assessed as biofilm formation at 0.04 to 0.10 ug/ml; format: functional, organism-based
Method in brief: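 Wild-type NCTC 11324 was grown overnight in TSB and inoculated into TSB with ampicillin (0.02 to 0.10 μg/ml), ciprofloxacin (0.10 to 0.28 μg/ml) or tetracycline (0.05 to 0.30 μg/ml), added at time zero. Wells held plastic coverslips and were incubated 12 h at 37°C in 5% CO2 aerobic air. Biofilm was measured as described previously. Experiments were done three times in three parallels.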

[10] = system: Streptococcus intermedius; test: Antimicrobial activity against Streptococcus intermedius SI006 planktonic cells harboring luxS mutant gene assessed as bacterial count at 0.10 ug/ml (Rvb =798.3 +/- 37.09 10^8 CFU/ml); format: functional
[11] = system: Streptococcus intermedius; test: Antimicrobial activity against Streptococcus intermedius SI006 biofilm harboring luxS mutant gene assessed as biofilm bacterial count at 0.06 ug/ml in presence of 0.8 nM autoinducer 4,5-dihydroxy-2,3-pentanedione (Rvb =413.7 +/- 24.47 10^5 CFU/ml); format: functional
[12] = system: Streptococcus intermedius; test: Antimicrobial activity against Streptococcus intermedius NCTC 11324 planktonic cells assessed as bacterial count at 0.10 ug/ml (Rvb =771.7 +/- 35.14 10^8 CFU/ml); format: functional; method in brief: as §1
[13] = system: Streptococcus intermedius; test: Antimicrobial activity against Streptococcus intermedius NCTC 11324 biofilm assessed as biofilm bacterial count at 0.02 ug/ml (Rvb =402.9 +/- 26.88 10^5 CFU/ml); format: functional
[14] = system: Streptococcus intermedius; test: Antimicrobial activity against Streptococcus intermedius NCTC 11324 biofilm assessed as biofilm bacterial count at 0.06 ug/ml (Rvb =402.9 +/- 26.88 10^5 CFU/ml); format: functional
[15] = system: Streptococcus intermedius; test: Antimicrobial activity against Streptococcus intermedius SI006 biofilm harboring luxS mutant gene assessed as biofilm bacterial count at 0.02 ug/ml in presence of 0.8 nM autoinducer 4,5-dihydroxy-2,3-pentanedione (Rvb =413.7 +/- 24.47 10^5 CFU/ml); format: functional
[16] = system: Streptococcus intermedius; test: Antimicrobial activity against Streptococcus intermedius SI006 planktonic cells harboring luxS mutant gene assessed as bacterial count at 0.06 ug/ml (Rvb =798.3 +/- 37.09 10^8 CFU/ml); format: functional
[17] = system: Streptococcus intermedius; test: Antimicrobial activity against Streptococcus intermedius NCTC 11324 planktonic cells assessed as bacterial count at 0.08 ug/ml (Rvb =771.7 +/- 35.14 10^8 CFU/ml); format: functional; method in brief: as §1
[18] = system: Streptococcus intermedius; test: Antimicrobial activity against Streptococcus intermedius SI006 biofilm harboring luxS mutant gene assessed as biofilm bacterial count at 0.04 ug/ml in presence of 0.8 nM autoinducer 4,5-dihydroxy-2,3-pentanedione (Rvb =413.7 +/- 24.47 10^5 CFU/ml); format: functional
[19] = system: Streptococcus intermedius; test: Antimicrobial activity against Streptococcus intermedius SI006 planktonic cells harboring luxS mutant gene assessed as bacterial count at 0.12 ug/ml in presence of 0.8 nM autoinducer 4,5-dihydroxy-2,3-pentanedione (Rvb =793.3 +/- 42.40 10^8 CFU/ml); format: functional
[20] = system: Streptococcus intermedius; test: Antimicrobial activity against Streptococcus intermedius NCTC 11324 planktonic cells assessed as bacterial count at 0.06 ug/ml (Rvb =771.7 +/- 35.14 10^8 CFU/ml); format: functional; method in brief: as §1
[21] = system: Streptococcus intermedius; test: Antimicrobial activity against Streptococcus intermedius SI006 biofilm harboring luxS mutant gene assessed as biofilm bacterial count at 0.04 ug/ml (Rvb =310.8 +/- 17.10 10^5 CFU/ml); format: functional
[22] = system: Streptococcus intermedius; test: Antimicrobial activity against Streptococcus intermedius SI006 biofilm harboring luxS mutant gene assessed as biofilm bacterial count at 0.06 ug/ml (Rvb =310.8 +/- 17.10 10^5 CFU/ml); format: functional
[23] = system: Streptococcus intermedius; test: Antimicrobial activity against Streptococcus intermedius SI006 biofilm harboring luxS mutant gene assessed as biofilm bacterial count at 0.02 ug/ml (Rvb =310.8 +/- 17.10 10^5 CFU/ml); format: functional

CC1(C)S[C@@H]2[C@H](NC(=O)[C@H](N)c3ccccc3)C(=O)N2[C@H]1C(=O)O [AMPICILLIN]
Activity [1]: 0.16 µg/mL
CFU [2]: 8.5 ×10⁸ /ml
CFU [3]: 39.1 ×10⁸ /ml
CFU [4]: 39.6 ×10⁸ /ml
CFU [5]: 48.7 ×10⁸ /ml
CFU [6]: 621.6 ×10⁵ /ml
CFU [7]: 16.4 ×10⁸ /ml
CFU [8]: 20.7 ×10⁸ /ml
Activity [9]: inactive
CFU [10]: 10.3 ×10⁸ /ml
CFU [11]: 819.2 ×10⁵ /ml
CFU [12]: 45.3 ×10⁸ /ml
CFU [13]: 486.2 ×10⁵ /ml
CFU [14]: 894.7 ×10⁵ /ml
CFU [15]: 459.5 ×10⁵ /ml
CFU [16]: 41.8 ×10⁸ /ml
CFU [17]: 43.3 ×10⁸ /ml
CFU [18]: 686 ×10⁵ /ml
CFU [19]: 18.4 ×10⁸ /ml
CFU [20]: 61.2 ×10⁸ /ml
CFU [21]: 268.6 ×10⁵ /ml
CFU [22]: 162.1 ×10⁵ /ml
CFU [23]: 324.1 ×10⁵ /ml
